According to publication PMC11612064 (EJNMMI Radiopharmacy and Chemistry, 2024):
Each block holds one compound with its values, some of them ahead of it.

Experiments:
[1] = tested on: human ACE2; settings: ref Wang et al. [2024], Joshi et al. [2016]; cited from earlier work
[2] = target: bovine carboxypeptidase A; settings: ref Wang et al. [2024], Joshi et al. [2016]; cited from earlier work
[3] = tested on: human testicular ACE; settings: ref Wang et al. [2024], Joshi et al. [2016]; cited from earlier work
[4] = target: ACE2 (Homo sapiens, UniProt Q9BYF1); experiment: In vivo biodistribution studies; parameters: species or system humanized ACE2 mice; settings: 30 min after injection, i.v. tail vein 3.7 MBq/kg, mean ± SD, n = 3
Procedure, shortened: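 Male humanized ACE2 knock-in mice (C57BL/6 background, 6 weeks old) under 1.5% isoflurane, kept warm, received the ¹⁸F-labelled test compound by lateral tail vein and were killed by cervical dislocation 30 min later. Organs were weighed and gamma-counted, decay-corrected to euthanasia, and reported as %ID/g. Anti-ACE2 IHC AOD (integrated optical density/area) was linearly regressed against %ID/g.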

ACE2, sequence (Q9BYF1 18-805): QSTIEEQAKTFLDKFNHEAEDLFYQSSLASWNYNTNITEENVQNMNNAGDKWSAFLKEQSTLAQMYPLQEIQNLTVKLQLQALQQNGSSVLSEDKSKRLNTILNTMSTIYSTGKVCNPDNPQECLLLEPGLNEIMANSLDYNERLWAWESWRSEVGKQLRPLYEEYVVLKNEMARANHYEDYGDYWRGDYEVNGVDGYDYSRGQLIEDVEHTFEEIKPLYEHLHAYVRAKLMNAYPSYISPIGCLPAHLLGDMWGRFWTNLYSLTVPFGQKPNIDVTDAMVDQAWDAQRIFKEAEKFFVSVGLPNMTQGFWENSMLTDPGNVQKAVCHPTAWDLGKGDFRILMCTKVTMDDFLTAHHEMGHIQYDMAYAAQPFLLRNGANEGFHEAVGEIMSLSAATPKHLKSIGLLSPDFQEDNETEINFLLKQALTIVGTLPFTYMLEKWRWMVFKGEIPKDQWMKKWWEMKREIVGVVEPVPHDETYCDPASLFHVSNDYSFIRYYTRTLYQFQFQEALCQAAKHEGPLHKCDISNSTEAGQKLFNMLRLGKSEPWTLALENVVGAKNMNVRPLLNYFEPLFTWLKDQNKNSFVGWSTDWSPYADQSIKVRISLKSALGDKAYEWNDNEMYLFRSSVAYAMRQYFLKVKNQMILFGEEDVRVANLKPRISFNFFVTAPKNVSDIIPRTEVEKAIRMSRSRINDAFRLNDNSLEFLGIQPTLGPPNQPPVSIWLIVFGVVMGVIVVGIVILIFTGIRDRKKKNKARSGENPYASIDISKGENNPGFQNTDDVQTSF

Structure (SMILES): CC(C)C[C@H](N[C@@H](Cc1cncn1Cc1cc(Cl)cc(Cl)c1)C(=O)O)C(=O)O [MLN-4760]
IC50 [1]: 0.00044 µM
IC50 [2]: 27 µM
IC50 [3]: > 100 µM

Tissue uptake, Belly fat [4]: 0.48 ± 0.45 %ID/g
Tissue uptake, Cerebellum [4]: 0.40 ± 0.22 %ID/g
Tissue uptake, Cerebrum [4]: 3.18 ± 4.31 %ID/g
Tissue uptake, Eyeball [4]: 2.84 ± 0.74 %ID/g
Tissue uptake, Heart [4]: 3.26 ± 0.28 %ID/g
Tissue uptake, Kidneys [4]: 4.73 ± 0.58 %ID/g
Tissue uptake, Large intestine [4]: 3.34 ± 1.88 %ID/g
Tissue uptake, Liver [4]: 2.31 ± 0.77 %ID/g
Tissue uptake, Lung [4]: 2.49 ± 1.09 %ID/g
Tissue uptake, Medulla [4]: 1.83 ± 0.27 %ID/g
Tissue uptake, Muscle [4]: 2.27 ± 0.75 %ID/g
Tissue uptake, Oesophagus [4]: 11.32 ± 4.13 %ID/g
Tissue uptake, Parotid [4]: 1.93 ± 0.79 %ID/g
Tissue uptake, Shoulder fat [4]: 2.84 ± 1.56 %ID/g
Tissue uptake, Small intestine [4]: 2.74 ± 0.90 %ID/g
Tissue uptake, Spleen [4]: 1.58 ± 2.11 %ID/g
Tissue uptake, Stomach [4]: 3.34 ± 2.71 %ID/g
Tissue uptake, Testicles [4]: 2.91 ± 1.95 %ID/g
Structure (SMILES): CC(C)C[C@H](N[C@@H](Cc1cncn1Cc1cc([18F])cc(Cl)c1)C(=O)O)C(=O)O [^18F-MLN-4760]
